From ChEMBL document CHEMBL1146475, “Spasmolytic effects, mode of action, and structure-activity relationships of stilbenoids from Nidema boothii” (J Nat Prod, 2004)
Activity calls are given as the source filed them. The calls are words filed in the database; no cut-off is given here.

Tests used:
Ileum [1] = test: Spasmolytic activity in guinea pig ileum assessed as inhibition of spontaneous contraction; assay type: functional, tissue-based; details: Cavia porcellus
In short: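 Ileum from male guinea-pigs (600-800 g) in Krebs-Henseleit, pH 7.4, isometric tension recorded. After 30 min stabilization and 10 min control period, DMSO-dissolved compound added, one concentration per segment, and recorded 10 min. Inhibition from area under curve of frequency and amplitude. Mean ±SEM of six experiments; IC50 by nonlinear curve fitting.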

Calmodulin (Bos taurus) = Calmodulin (Bos taurus) (UniProt P62157); test: Binding affinity to bovine brain calmodulin by electrophoretic mobility assay in presence of calcium chloride
In short: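 CaM pretreated 1.5 h at 30 °C with CaCl2, then test compound (0.33 µg in DMSO) applied; interaction judged from CaM band mobility on 15% polyacrylamide gel electrophoresis.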

Ileum [2] = test: Spasmolytic activity in guinea pig ileum assessed as inhibition of spontaneous contraction relative to papaverine; assay type: functional, Cavia porcellus
Ileum [3] = test: Spasmolytic activity in guinea pig ileum assessed as inhibition of spontaneous contraction in presence of L-NAME; assay type: functional, tissue-based; details: Cavia porcellus
In short: (§1)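 Guinea-pig ileum spontaneous-contraction assay (male, 600-800 g, Krebs-Henseleit pH 7.4, isometric tension, 10 min responses, AUC-based inhibition) run in the presence of L-NAME (500 µM) or ODQ (100 µM). Concentration-response curves as mean ±SEM of six data.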

[4] = Inhibition of bovine brain CaM-dependent PDE assessed as inorganic phosphate release in presence of bovine brain calmodulin; parameters: species or system Bos taurus
In short: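 Bovine-brain CaM (0.2 µg) preincubated 3 min with 0.015 units CaM-deficient bovine-brain PDE in buffer with 0.3 units 5′-nucleotidase, 45 mM Tris-HCl, 5.6 mM Mg acetate, 45 mM imidazole, 2.5 mM CaCl2, pH 7.0; reaction started with 100 µL 10.8 mM cAMP, run 30 min. Phosphate measured by Sumner method at 660 nm. IC50 from concentration-inhibition curves, mean ±SEM of at least three experiments.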

Ileum [5] = test: Spasmolytic activity in guinea pig ileum assessed as inhibition of spontaneous contraction in presence of ODQ; assay type: functional, tissue-based; details: Cavia porcellus; in short: as §1

Row | IC50 (Ileum [1]) [µM] | Activity (Calmodulin (Bos taurus)) | IC50 [4] [µM] | SMILES | Emax (Ileum [1]) [%] | Ratio IC50 (Ileum [2]) | Activity (Ileum [3]) | Activity (Ileum [5])
1 | 0.96 | Active | – | COc1cccc(CCc2cc(OC)cc(OC)c2)c1 | 75.6 | 4.41 | – | –
2 | 0.56 | – | – | COc1cc(CCc2cc(OC)c(O)c(OC)c2)ccc1O [MOSCATILIN] | 73.6 | 7.65 | – | –
3 | 0.7 | Active | – | COc1ccc(CCc2cc(O)cc(O)c2)cc1O | 51.8 | 5.99 | – | –
4 | 1.39 | Active | – | COc1cc(CCc2ccc(O)c(OC)c2)cc(OC)c1 | 76.4 | 3.05 | – | –
5 | 0.26 | Active | 7 | COc1cc(O)cc(CCc2ccc(O)c(OC)c2)c1 [GIGANTOL] | 81.3 | 16.26 | inactive | inactive
6 | 0.14 | Active | 9 | COc1cc(O)cc(CCc2ccc(OC)c(O)c2)c1 | 66.5 | 31.33 | – | –
7 | 1.29 | Active | 21.2 | COc1ccc(CCc2ccccc2)cc1O | 82.2 | 3.28 | – | –
8 | 0.85 | Active | – | Oc1cc(O)cc(CCc2ccc(O)c(O)c2)c1 | 53.6 | 4.94 | – | –
9 | – | Active | 3.2 | COC1=CC(=O)CC12CCc1cccc(O)c1C2=O (stereo not given) [NIDEMONE] | – | – | – | –
10 | 0.18 | – | 10.3 | CN(C)CCCN1c2ccccc2Sc2ccc(Cl)cc21 [CHLORPROMAZINE] | 81.8 | 23.5 | – | –
11 | – | Active | 10.9 | COC1=CC(=O)C2=C(CCc3cc(O)ccc32)C1=O [EPHEMERANTHOQUINONE] | – | – | – | –
12 | 1.28 | Active | – | COc1cccc(CCc2cc(O)cc(OC)c2)c1 | 58.6 | 3.3 | – | –
13 | 2.36 | Active | – | Oc1cccc(CCc2cc(O)cc(O)c2)c1 | 78.5 | 1.78 | – | –
14 | 1.49 | Active | 36.6 | Oc1cc(O)cc(CCc2ccccc2)c1 [DIHYDROPINOSYLVIN] | 83.3 | 2.84 | – | –
15 | 0.41 | – | – | COc1cc(O)c2c(c1)CCc1cc(O)ccc1-2 [LUSIANTHRIDIN] | – | – | – | –
16 | 0.58 | Active | – | COc1cc(O)cc(CCc2ccc(OC)c(OC)c2)c1 | 66 | 7.32 | – | –
17 | 0.24 | Active | 13.3 | COc1cc(O)cc(CCc2cccc(O)c2)c1 [BATATASIN III] | 67.5 | 17.62 | inactive | inactive
18 | 0.14 | Active | 10.1 | COc1cc(O)cc(CCc2ccc(O)cc2)c1 | 85 | 30.85 | – | –

Row | SMILES | IC50 (Ileum [1]) [µM] | Activity (Calmodulin (Bos taurus)) | IC50 [4] [µM] | Emax (Ileum [1]) [%] | Ratio IC50 (Ileum [2]) | Activity (Ileum [3]) | Activity (Ileum [5])
19 | Oc1ccc(CCc2cc(O)cc(O)c2)cc1 [DIHYDRORESVERATROL] | 1.75 | Active | – | 64.1 | 2.42 | – | –
20 | COc1ccc(Cc2nccc3cc(OC)c(OC)cc23)cc1OC [PAPAVERINE] | 4.23 | – | – | 91.8 | – | – | –
21 | COc1cc(CCc2ccc(OC)c(OC)c2)cc(OC)c1 | 0.62 | Active | – | 84.9 | 6.82 | – | –
22 | COc1cc2ccc3c(OC)c(O)ccc3c2c(OC)c1O | 0.45 | – | – | – | – | – | –
